Only some compounds are listed: those with a hit (about 3.7% of all), similar ones and a draw of the others.
Kir21 inh: inhibitors of mouse Kir2.1 inward-rectifier potassium channel; HEK293-Kir2.1, FluxOR thallium flux fluorescence; hits give low values; AID 1672, 2009; actives 0.85% (n = 310,000); Inward rectifier potassium channel 2 (Mus musculus), P35561; B-score at 10 µM;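 active = fluorescence ratio B-score at or below minus 3 SD of library scores, with starting-brightness B-score within 2 SD, cut at about -4.2 in these data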;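 also: channel flux triggered by added potassium and thallium sulfate stimulus; B-score of peak minus minimum fluorescence over baseline after thallium stimulus; more negative B-score means stronger Kir2.1 block with less thallium influx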
KCNK9 inh: KCNK9 potassium channel inhibitors, primary screen, HEK293 cells, thallium flux; Potassium channel subfamily K member 9 (Homo sapiens), Q9NPC2; FluxOR thallium flux fluorescence; hits give low values; B-score at 10 µM; actives 1.2% (n = 310,000);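 active = ratio B-score over 3 SD below the library mean, with starting fluorescence within 5 SD of its mean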;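 also: negative B-score means less thallium flux so channel inhibition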
KCNK3 inh: human KCNK3 channel inhibitors, primary screen, CHO cells, FluxOR thallium flux, B-score. actives 0.84% (n = 340,000). AID 602410, 2012. FluxOR fluorescence; hits give low values. B-score at 10 µM;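 active = B-score under library mean minus 4 SD, starting fluorescence ratio at most library mean plus 5 SD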;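 also: more negative B-score means stronger inhibition of thallium flux through KCNK3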
KCNQ1 inh: inhibitors of human KCNQ1 channel, primary screen, cell-based, thallium flux, high-throughput; CHO-K1 KCNQ1, FluxOR thallium flux fluorescence; hits give high values; B-score at 10 µM; actives 1.3% (n = 310,000); AID 2642, 2010;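 active = compounds whose thallium flux B-score, printed positive for inhibition, exceeds three library SD while starting fluorescence stays within three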;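 also: channel opened by potassium depolarization with thallium stimulus after 20 min compound exposure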
hERG protect: hERG rescue from dofetilide block, primary screen, cell-based, CHO-hERG, FluxOR thallium flux, dofetilide IC70; dofetilide IC70 present; AID 1511, 2009; activation (rescue from dofetilide block), less the hit threshold, % at 10 µM; Voltage-gated inwardly rectifying potassium channel KCNH2 (Homo sapiens), Q12809; actives 0.51% (n = 310,000);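 active = activation above the mean of controls blocked by dofetilide plus 5 SD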;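 also: thallium influx through hERG after potassium depolarization seen as dye fluorescence rise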
KCNQ1 act: potentiators or activators of KCNQ1 channel, primary screen, cell-based, thallium flux, high-throughput; Potassium voltage-gated channel subfamily KQT member 1 (Homo sapiens), P51787; CHO-K1 KCNQ1, thallium flux FluxOR fluorescence; hits give high values; B-score at 10 µM; actives 0.35% (n = 310,000);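 active = fluorescence ratio B-score, a plate-corrected score, at least three library SD, with initial intensity B-score within 5 SD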
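Assay system: stable KCNQ1 CHO-K1 line; medium: assay buffer, equal DMSO in all wells; timing: 90 min dye loading and 20 min compound exposure, both at room temperature; technique: kinetic FluxOR thallium fluorescence, 10-s 1-Hz baseline, 110-s post-stimulus read; read-out basis: B score of baseline-normalized fluorescence ratio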
KCNK3 inh conf: retest of human KCNK3 channel inhibitors, confirmation, CHO cells, FluxOR thallium flux, triplicate | FluxOR fluorescence; 0% buffer, 100% carvedilol maximal block | AID 651638, 2012 | shares compounds with KCNK3 inh | actives 99% (n = 2,400) | ratio percent of control, % at 10 µM;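 active = ratio percent of control, averaged over triplicates, above buffer control mean plus 5 SD, cut at about 64% in these data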;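 also: ratio is the fluorescence rise from min to max over baseline after thallium stimulus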
KCNK3 uninduced: thallium flux inhibition in non-induced cells, primary screen, counter-screen for KCNK3 inhibitor project, cell-based, non-induced KCNK3 line, FluxOR thallium, triplicate. shares compounds with KCNK3 inh. non-induced KCNK3 parental cells; hits give low values. thallium flux ratio (lower = more inhibition) at 10 µM. actives 40% (n = 2,400). AID 651747, 2012;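 active = thallium flux ratio, averaged over three wells, more than 5 SD below the buffer control mean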;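 also: host cells are CHO cells without KCNK3 induction; ratio is peak minus trough fluorescence over baseline then normalized to buffer controls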
The depositor's hits bear a star; i = inactive; x = no result given.

SMILES	Kir21 inh	KCNK9 inh	KCNK3 inh	KCNQ1 inh	hERG protect	KCNQ1 act	KCNK3 inh conf	KCNK3 uninduced
CCOc1cc(/C=N/NC(=O)CN2CCOCC2)ccc1OCc1ccc(Cl)cc1	-1.1	i	-11*	i	-5	i	0	i
Cc1ccc(S(=O)(=O)N2CCOCC2)cc1NC(=O)COC(=O)CNC(=O)c1ccc(Cl)cc1Cl	-0.22	i	-10*	i	-3	i	87*	i
CCc1ccc(NS(=O)(=O)c2ccc3c(c2)CCN3C(=O)CCC(=O)O)cc1	0.93	i	i	i	-7	i	x	x
CCC1(C)CC(CCNS(=O)(=O)c2ccc(C)cc2)(c2ccc(C)cc2)CCO1 (stereo not given)	-1.4	i	i	i	-9	i	x	x
Cc1ccc(-c2csc3ncnc(N4CCN(Cc5ccccc5)CC4)c23)cc1	-0.13	i	-11*	i	-11	i	119*	i
CN(C)CCN(Cc1ccccc1)c1ccnc(N(C)C)c1C#N	-2.8	i	i	i	-11	i	x	x
O=C(Nc1ccccc1N1CCCCC1)c1ccc(OC(F)F)cc1	0.33	-7.3*	-12*	i	-1	i	92*	i
CN(c1ccccc1)S(=O)(=O)c1cccc(NC(=O)c2ccc3ncsc3c2)c1	1.4	-7.1*	-9.5*	i	-14	i	130*	0.14*
COc1ccc(C(CNC(=O)CCC(=O)c2ccc(C)s2)N2CCOCC2)cc1 (stereo not given)	x	x	i	x	x	x	x	x
COCCN(CCOC)c1nc(-c2ccccc2)nc2ccccc12	-0.08	i	i	i	-22	i	x	x
Cc1ccc(-n2c(C)cc(/C=N/Nc3ccc([N+](=O)[O-])cn3)c2C)cc1	-0.22	i	-13*	i	-3	i	0	i
Cc1cc(C(=O)CSc2nc3ccc(Cl)cc3[nH]2)c(C)n1C	-0.72	i	i	i	-16	i	x	x
CCCCN1C(=O)/C(=C/C=C2\SCCN2C)SC1=S	-1.2	i	i	i	-16	i	x	x
COc1ccccc1OCC(O)Cn1c(=N)n(CCN2CCCCC2)c2ccccc21 (stereo not given)	-0.09	i	i	i	-17	i	x	x
Cc1ccc(NC(=S)N(CCN2CCOCC2)Cc2cc3cc4c(cc3[nH]c2=O)OCCO4)cc1	0.34	i	-8.9*	i	-12	i	98*	i
CCCN(c1nc(C)cc(OC)n1)S(=O)(=O)c1ccccc1	-8.3*	i	-12*	i	-8	i	101*	i
CCCCn1nc(NC(=O)c2cccs2)c2cc3ccccc3nc21	0.29	i	-9.5*	i	-30	i	118*	0.14*
CCCc1ccc2oc(C(=O)N(Cc3nccn3C)C(C)C)c(C)c2c1	0.02	i	-11*	i	-7	i	113*	i
COc1cccc(N(C(=O)CNC(=O)c2ccco2)C(C(=O)NC2CCCC2)c2ccco2)c1 (stereo not given)	1.7	i	i	i	-8	i	x	x
CC(=O)Nc1cc(C(=O)OC(C(=O)c2ccccc2)c2ccccc2)ccc1C (stereo not given)	-0.11	i	-10*	i	-19	i	79*	i
COc1cc(/C=N/O)ccc1OCc1ccc(Cl)cc1	-0.47	i	x	i	-6	i	x	x

Bioassay records deposited in PubChem by Johns Hopkins Ion Channel Center.
